{
  "source": "ChEMBL document CHEMBL1135628",
  "about": "“Potent and long-acting corticotropin releasing factor (CRF) receptor 2 selective peptide competitive antagonists” (J Med Chem, 2002)",
  "key": {"[1]": {"biological_target": "Corticotropin-releasing factor receptor 2 (Mus musculus) (UniProt Q60748)", "sequence (Q60748 whole entry, looked up)": "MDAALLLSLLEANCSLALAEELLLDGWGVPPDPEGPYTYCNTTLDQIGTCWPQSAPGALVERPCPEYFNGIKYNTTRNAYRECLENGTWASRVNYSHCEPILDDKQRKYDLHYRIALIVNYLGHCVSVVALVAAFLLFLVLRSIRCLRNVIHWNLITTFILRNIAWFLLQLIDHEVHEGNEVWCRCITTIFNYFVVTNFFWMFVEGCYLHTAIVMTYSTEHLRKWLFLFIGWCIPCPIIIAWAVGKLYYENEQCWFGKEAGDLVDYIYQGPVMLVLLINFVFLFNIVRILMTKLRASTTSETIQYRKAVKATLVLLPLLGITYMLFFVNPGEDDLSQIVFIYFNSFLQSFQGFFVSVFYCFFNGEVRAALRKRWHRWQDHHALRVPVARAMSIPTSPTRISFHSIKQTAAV", "assay": "Inhibition of recombinant mouse corticotropin releasing factor receptor 2 beta (CRF2beta) assayed using nonselective [125I]-labeled agonist [Tyr0,Glu1,Nle17]-sauvagine as radioligand"}, "[2]": {"biological_target": "T1, Corticotropin-releasing factor receptor 1 (Homo sapiens, UniProt P34998)", "T1 sequence (P34998 whole entry)": "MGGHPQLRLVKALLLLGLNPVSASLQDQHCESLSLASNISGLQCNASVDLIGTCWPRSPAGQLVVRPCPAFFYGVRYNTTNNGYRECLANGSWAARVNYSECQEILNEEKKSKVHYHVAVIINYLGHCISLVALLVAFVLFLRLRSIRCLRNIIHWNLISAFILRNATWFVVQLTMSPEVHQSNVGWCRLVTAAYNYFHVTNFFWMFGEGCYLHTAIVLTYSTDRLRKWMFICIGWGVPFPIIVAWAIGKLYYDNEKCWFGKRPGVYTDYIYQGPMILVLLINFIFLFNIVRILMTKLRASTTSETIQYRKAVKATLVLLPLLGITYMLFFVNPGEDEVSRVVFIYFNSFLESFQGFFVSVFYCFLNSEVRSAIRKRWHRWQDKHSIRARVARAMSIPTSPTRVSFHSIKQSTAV", "assay": "Inhibition of recombinant corticotropin releasing factor receptor 1 assayed using nonselective [125I]-labeled agonist [Tyr0,Glu1,Nle17]-sauvagine", "in_short": "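Crude plasma membranes from stable CHO lines expressing hCRF1 or mCRF2β, stored in 10% sucrose at -80 °C. Incubated 90 min at room temperature, then washed and filtered. IC50 taken from one representative assay, repeated at least twice.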"}},
  "data": [
    {"smiles": "CCCC[C@H](NC(=O)[C@H](CCCCN)NC(=O)[C@H](CCCN=C(N)N)NC(=O)[C@H](CC(C)C)NC(=O)[C@](C)(CC(C)C)NC(=O)[C@H](Cc1c[nH]cn1)NC(=O)[C@@H](Cc1ccccc1)NC(=O)[C@H](CO)NC(=O)[C@H](CC(C)C)NC(=O)[C@H](CC(=O)O)NC(C)=O)C(=O)N[C@H](C(=O)N[C@@H](CCC(=O)O)C(=O)N[C@H](C(=O)N[C@@H](CCC(=O)O)C(=O)N[C@@H](CCCCN)C(=O)N[C@@H](CCC(N)=O)C(=O)N[C@@H](CCC(=O)O)C(=O)N[C@@H](CCCCN)C(=O)N[C@@H](CCC(=O)O)C(=O)N[C@@H](CCCCN)C(=O)N[C@@H](CCC(N)=O)C(=O)N[C@@H](CCC(N)=O)C(=O)N[C@H]1CCC(=O)NCCCC[C@@H](C(=O)N[C@@H](CCCN=C(N)N)C(=O)N[C@@H](CC(C)C)C(=O)N[C@@H](CC(C)C)C(=O)N[C@@H](CC(C)C)C(=O)N[C@@H](CC(=O)O)C(=O)N[C@@](C)(CC(C)C)C(=O)N[C@H](C(N)=O)[C@@H](C)CC)NC(=O)[C@H](CC(N)=O)NC(=O)[C@H](C)NC1=O)[C@@H](C)CC)[C@@H](C)CC", "values": [
      {"measurement": "IC50", "setting": "[1]", "result": 81, "unit": "nM"},
      {"measurement": "IC50", "setting": "[2]", "result": "> 500", "unit": "nM"}
    ]},
    {"smiles": "CCCC[C@H](NC(=O)[C@H](CCCCN)NC(=O)[C@H](CCCN=C(N)N)NC(=O)[C@H](CC(C)C)NC(=O)[C@](C)(CC(C)C)NC(=O)[C@H](Cc1c[nH]cn1)NC(=O)[C@@H](Cc1ccccc1)NC(=O)[C@H](CO)NC(=O)[C@H](CC(C)C)NC(=O)[C@H](CC(=O)O)NC(C)=O)C(=O)N[C@H](C(=O)N[C@@H](CCC(=O)O)C(=O)N[C@H](C(=O)N[C@@H](CCC(=O)O)C(=O)N[C@@H](CCCCN)C(=O)N[C@@H](CCC(N)=O)C(=O)N[C@@H](CCC(=O)O)C(=O)N[C@@H](CCCCN)C(=O)N[C@@H](CCC(=O)O)C(=O)N[C@@H](CCCCN)C(=O)N[C@@H](CCC(N)=O)C(=O)N[C@@H](CCC(N)=O)C(=O)N[C@@H](C)C(=O)N[C@@H](C)C(=O)N[C@@H](CCC(N)=O)C(=O)N[C@@H](CC(N)=O)C(=O)N[C@@H](CCCN=C(N)N)C(=O)N[C@@H](CCCCNC(C)=O)C(=O)N[C@@H](CC(C)C)C(=O)N[C@@H](CC(C)C)C(=O)N[C@@H](CC(=O)O)C(=O)N[C@@](C)(CC(C)C)C(=O)N[C@H](C(N)=O)[C@@H](C)CC)[C@@H](C)CC)[C@@H](C)CC", "values": [
      {"measurement": "IC50", "setting": "[1]", "result": 0.51, "unit": "nM"},
      {"measurement": "IC50", "setting": "[2]", "result": 3.4, "unit": "nM"}
    ]},
    {"smiles": "CCCC[C@H](NC(=O)[C@H](CCCCN)NC(=O)[C@H](CCCN=C(N)N)NC(=O)[C@H](CC(C)C)NC(=O)[C@](C)(CC(C)C)NC(=O)[C@H](Cc1c[nH]cn1)NC(=O)[C@@H](Cc1ccccc1)NC(=O)[C@H](CO)NC(=O)[C@H](CC(C)C)NC(=O)[C@H](CC(=O)O)NC(C)=O)C(=O)N[C@H](C(=O)N[C@@H](CCC(=O)O)C(=O)N[C@H](C(=O)N[C@@H](CCC(=O)O)C(=O)N[C@@H](CCCCN)C(=O)N[C@@H](CCC(N)=O)C(=O)N[C@@H](CCC(=O)O)C(=O)N[C@@H](CCCCN)C(=O)N[C@@H](CCC(=O)O)C(=O)N[C@@H](CCCCN)C(=O)N[C@@H](CCC(N)=O)C(=O)N[C@@H](CCC(N)=O)C(=O)N[C@@H](C)C(=O)N[C@@H](C)C(=O)N[C@H]1CCC(=O)NCCCC[C@@H](C(=O)N[C@@H](CC(C)C)C(=O)N[C@@H](CC(C)C)C(=O)N[C@@H](CC(=O)O)C(=O)N[C@@](C)(CC(C)C)C(=O)N[C@H](C(N)=O)[C@@H](C)CC)NC(=O)[C@H](CCCN=C(N)N)NC(=O)[C@H](CC(N)=O)NC1=O)[C@@H](C)CC)[C@@H](C)CC", "values": [
      {"measurement": "IC50", "setting": "[1]", "result": 0.61, "unit": "nM"},
      {"measurement": "IC50", "setting": "[2]", "result": 5.9, "unit": "nM"}
    ]}
  ]
}
